Test results: ChEMBL document CHEMBL1687778, “Genetic determinants involved in the susceptibility of Pseudomonas aeruginosa to beta-lactam antibiotics” (2010)
Values after ≈ are worked out from the molar mass of the structure shown.

How the values were obtained:
Type in all cases: functional
Pseudomonas aeruginosa [1] = assay: Antimicrobial activity against Pseudomonas aeruginosa PA14 PA14_06490 harboring mutation in hypothetical protein by Etest method
Procedure, shortened: (§1)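 Overnight LB cultures (37°C) diluted in sterile 0.85% NaCl to about 1 × 10^7 CFU/ml. 100 µl spread on Mueller-Hinton agar, one Etest strip per plate, 18 h at 37°C. Ceftazidime, imipenem and meropenem tested. Wild-type PA14 plate included in each set. Each mutant verified in triplicate.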

Pseudomonas aeruginosa [2] = assay: Antimicrobial activity against Pseudomonas aeruginosa PA14 PA5443 harboring uvrD mutant gene by Etest method
Procedure, shortened: (§2)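 Etest MIC. Overnight LB cultures at 37°C were diluted in sterile 0.85% NaCl to about 1 × 10^7 CFU/ml. 100 µl was spread on Mueller-Hinton agar, one strip was placed per plate, and plates were incubated at 37°C for 18 h. Equal cell numbers were seeded per plate, and results were verified in triplicate. PA14 wild type was included in each set as a susceptibility control.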

Pseudomonas aeruginosa [3] = assay: Antimicrobial activity against Pseudomonas aeruginosa PA14 PA4527 harboring pilC mutant gene by Etest method; procedure, shortened: as §2
Pseudomonas aeruginosa [4] = assay: Antimicrobial activity against Pseudomonas aeruginosa PA14 PA2128 harboring cupA1 mutant gene by Etest method; procedure, shortened: as §1
Pseudomonas aeruginosa [5] = assay: Antimicrobial activity against Pseudomonas aeruginosa PA14 PA5288 harboring glnK mutant gene by Etest method; procedure, shortened: as §2
Pseudomonas aeruginosa [6] = assay: Antimicrobial activity against Pseudomonas aeruginosa PA14 PA0958 harboring oprD mutant gene by Etest method; procedure, shortened: as §1
Pseudomonas aeruginosa [7] = assay: Antimicrobial activity against Pseudomonas aeruginosa PA14 PA3721 harboring nalC mutant gene by Etest method; procedure, shortened: as §2
Pseudomonas aeruginosa [8] = assay: Antimicrobial activity against Pseudomonas aeruginosa PA14 PA3141 harboring wbpM mutant gene by Etest method; procedure, shortened: as §1
Pseudomonas aeruginosa [9] = assay: Antimicrobial activity against Pseudomonas aeruginosa PA14 PA4748 harboring tpiA mutant gene by Etest method; procedure, shortened: as §2
Pseudomonas aeruginosa [10] = assay: Antimicrobial activity against wild type Pseudomonas aeruginosa PA14 by Etest method; procedure, shortened: as §2
Pseudomonas aeruginosa [11] = assay: Antimicrobial activity against Pseudomonas aeruginosa PA14 PA3259 harboring mutation in conserved hypothetical protein by Etest method; procedure, shortened: as §2
Pseudomonas aeruginosa [12] = assay: Antimicrobial activity against Pseudomonas aeruginosa PA14 PA1011 harboring mutation in putative lipoprotein by Etest method; procedure, shortened: as §1
Pseudomonas aeruginosa [13] = assay: Antimicrobial activity against Pseudomonas aeruginosa PA14 PA5002 harboring mutation in hypothetical protein by Etest method; procedure, shortened: as §2
Pseudomonas aeruginosa [14] = assay: Antimicrobial activity against Pseudomonas aeruginosa PA14 PA5003 harboring mutation in conserved hypothetical protein by Etest method; procedure, shortened: as §2
Pseudomonas aeruginosa [15] = assay: Antimicrobial activity against Pseudomonas aeruginosa PA14 PA5000 harboring wapR mutant gene by Etest method; procedure, shortened: as §2
Pseudomonas aeruginosa [16] = assay: Antimicrobial activity against Pseudomonas aeruginosa PA14 PA2970 harboring rpmF mutant gene by Etest method; procedure, shortened: as §1
Pseudomonas aeruginosa [17] = assay: Antimicrobial activity against Pseudomonas aeruginosa PA14 PA14_07490/07510 harboring mutation in intergenic region by Etest method; procedure, shortened: as §1
Pseudomonas aeruginosa [18] = assay: Antimicrobial activity against Pseudomonas aeruginosa PA14 PA0766 harboring mucD mutant gene by Etest method; procedure, shortened: as §1
Pseudomonas aeruginosa [19] = assay: Antimicrobial activity against Pseudomonas aeruginosa PA14 PA4753 harboring mutation in putative RNA-binding protein by Etest method; procedure, shortened: as §2
Pseudomonas aeruginosa [20] = assay: Antimicrobial activity against Pseudomonas aeruginosa PA14 PA3704 harboring wspE mutant gene by Etest method; procedure, shortened: as §2
Pseudomonas aeruginosa [21] = assay: Antimicrobial activity against Pseudomonas aeruginosa PA14 PA4005 harboring mutation in conserved hypothetical protein by Etest method; procedure, shortened: as §2
Pseudomonas aeruginosa [22] = assay: Antimicrobial activity against Pseudomonas aeruginosa PA14 PA4088 harboring mutation in putative aminotransferase by Etest method; procedure, shortened: as §2
Pseudomonas aeruginosa [23] = assay: Antimicrobial activity against Pseudomonas aeruginosa PA14 PA0770 harboring rnc mutant gene by Etest method; procedure, shortened: as §1
Pseudomonas aeruginosa [24] = assay: Antimicrobial activity against Pseudomonas aeruginosa PA14 PA14_43090 harboring mutation in hypothetical protein by Etest method; procedure, shortened: as §1
Pseudomonas aeruginosa [25] = assay: Antimicrobial activity against Pseudomonas aeruginosa PA14 PA3800 harboring mutation in conserved hypothetical protein by Etest method; procedure, shortened: as §2
Pseudomonas aeruginosa [26] = assay: Antimicrobial activity against Pseudomonas aeruginosa PA14 PA3649 harboring mutation in putative membrane-associated zinc metalloprotease by Etest method; procedure, shortened: as §2
Pseudomonas aeruginosa [27] = assay: Antimicrobial activity against Pseudomonas aeruginosa PA14 PA3589 harboring mutation in acetyl-coenzyme A (CoA) acetyltransferase (thiolase) by Etest method; procedure, shortened: as §2
Pseudomonas aeruginosa [28] = assay: Antimicrobial activity against Pseudomonas aeruginosa PA14 PA2023 harboring galU mutant gene by Etest method; procedure, shortened: as §1
Pseudomonas aeruginosa [29] = assay: Antimicrobial activity against Pseudomonas aeruginosa PA14 PA0764 harboring mucB mutant gene by Etest method; procedure, shortened: as §1
Pseudomonas aeruginosa [30] = assay: Antimicrobial activity against Pseudomonas aeruginosa PA14 PA1483 harboring cycH mutant gene by Etest method; procedure, shortened: as §1
Pseudomonas aeruginosa [31] = assay: Antimicrobial activity against Pseudomonas aeruginosa PA14 PA14_23430 harboring mutation in putative heparinase by Etest method; procedure, shortened: as §1
Pseudomonas aeruginosa [32] = assay: Antimicrobial activity against Pseudomonas aeruginosa PA14 PA4109 harboring ampR mutant gene by Etest method; procedure, shortened: as §2

In the case of `C[C@@H](O)[C@H]1C(=O)N2C(C(=O)O)=C(S[C@@H]3CN[C@H](C(=O)N(C)C)C3)[C@H](C)[C@H]12` [MEROPENEM], the MIC (Pseudomonas aeruginosa [1]) is reported as 0.125 mg/L (≈ 0.326 µM), the MIC (Pseudomonas aeruginosa [2]) is reported as 0.094 mg/L (≈ 0.245 µM) and the MIC (Pseudomonas aeruginosa [3]) is reported as 0.125 mg/L (≈ 0.326 µM). For the same compound, the MIC (Pseudomonas aeruginosa [4]) was 0.125 mg/L (≈ 0.326 µM), the MIC (Pseudomonas aeruginosa [5]) was 0.047 mg/L (≈ 0.123 µM) and the MIC (Pseudomonas aeruginosa [6]) was 1 mg/L (≈ 2.61 µM). The MIC (Pseudomonas aeruginosa [7]) was 0.38 mg/L (≈ 0.991 µM), the MIC (Pseudomonas aeruginosa [8]) was 0.125 mg/L (≈ 0.326 µM) and the MIC (Pseudomonas aeruginosa [9]) was 0.25 mg/L (≈ 0.652 µM). It also gave an MIC (Pseudomonas aeruginosa [10]) of 0.125 mg/L (≈ 0.326 µM), an MIC (Pseudomonas aeruginosa [11]) of 0.125 mg/L (≈ 0.326 µM) and an MIC (Pseudomonas aeruginosa [12]) of 0.19 mg/L (≈ 0.495 µM). For the same compound, the MIC (Pseudomonas aeruginosa [13]) was 0.094 mg/L (≈ 0.245 µM), the MIC (Pseudomonas aeruginosa [14]) was 0.25 mg/L (≈ 0.652 µM) and the MIC (Pseudomonas aeruginosa [15]) was 0.38 mg/L (≈ 0.991 µM). The MIC (Pseudomonas aeruginosa [16]) was 0.125 mg/L (≈ 0.326 µM), the MIC (Pseudomonas aeruginosa [17]) was 0.094 mg/L (≈ 0.245 µM) and the MIC (Pseudomonas aeruginosa [18]) was 0.125 mg/L (≈ 0.326 µM). The MIC (Pseudomonas aeruginosa [19]) was 0.064 mg/L (≈ 0.167 µM), the MIC (Pseudomonas aeruginosa [20]) was 0.25 mg/L (≈ 0.652 µM) and the MIC (Pseudomonas aeruginosa [21]) was 0.094 mg/L (≈ 0.245 µM). For the same compound, the MIC (Pseudomonas aeruginosa [22]) was 0.125 mg/L (≈ 0.326 µM), the MIC (Pseudomonas aeruginosa [23]) was 0.047 mg/L (≈ 0.123 µM) and the MIC (Pseudomonas aeruginosa [24]) was 0.125 mg/L (≈ 0.326 µM). The MIC (Pseudomonas aeruginosa [25]) was 0.125 mg/L (≈ 0.326 µM), the MIC (Pseudomonas aeruginosa [26]) was 0.125 mg/L (≈ 0.326 µM) and the MIC (Pseudomonas aeruginosa [27]) was 0.125 mg/L (≈ 0.326 µM). For the same compound, the MIC (Pseudomonas aeruginosa [28]) was 0.38 mg/L (≈ 0.991 µM), the MIC (Pseudomonas aeruginosa [29]) was 0.125 mg/L (≈ 0.326 µM) and the MIC (Pseudomonas aeruginosa [30]) was 0.125 mg/L (≈ 0.326 µM). It also gave an MIC (Pseudomonas aeruginosa [31]) of 0.125 mg/L (≈ 0.326 µM) and an MIC (Pseudomonas aeruginosa [32]) of 0.125 mg/L (≈ 0.326 µM).
